Test results taken from ChEMBL document CHEMBL4308835, “Fluorine-Substituted Pyrrolo[2,3- d]Pyrimidine Analogues with Tumor Targeting via Cellular Uptake by Folate Receptor α and the Proton-Coupled Folate Transporter and Inhibition of de Novo Purine Nucleotide Biosynthesis” (J Med Chem, 2018).
Calls of active or inactive are those of the source. No cut-off for these calls is given here.

What was measured:
[1] = Antiproliferative activity in Chinese hamster R2 cells deficient in RFC, PCFT, and FRalpha assessed as reduction in cell growth after 96 hrs by Cell-Titer Blue assay; type: cell-based; conditions: Cricetulus griseus, R2, 96 h
[2] = target: T1, Reduced folate transporter (Homo sapiens) (UniProt P41440); test: Inhibition of human RFC2 expressed in human HeLa R1-11 cells assessed as reduction in [3H]MTX uptake at pH 7.2 at 10 uM measured over 2 mins relative to control; type: cell-based
T1 sequence (whole entry): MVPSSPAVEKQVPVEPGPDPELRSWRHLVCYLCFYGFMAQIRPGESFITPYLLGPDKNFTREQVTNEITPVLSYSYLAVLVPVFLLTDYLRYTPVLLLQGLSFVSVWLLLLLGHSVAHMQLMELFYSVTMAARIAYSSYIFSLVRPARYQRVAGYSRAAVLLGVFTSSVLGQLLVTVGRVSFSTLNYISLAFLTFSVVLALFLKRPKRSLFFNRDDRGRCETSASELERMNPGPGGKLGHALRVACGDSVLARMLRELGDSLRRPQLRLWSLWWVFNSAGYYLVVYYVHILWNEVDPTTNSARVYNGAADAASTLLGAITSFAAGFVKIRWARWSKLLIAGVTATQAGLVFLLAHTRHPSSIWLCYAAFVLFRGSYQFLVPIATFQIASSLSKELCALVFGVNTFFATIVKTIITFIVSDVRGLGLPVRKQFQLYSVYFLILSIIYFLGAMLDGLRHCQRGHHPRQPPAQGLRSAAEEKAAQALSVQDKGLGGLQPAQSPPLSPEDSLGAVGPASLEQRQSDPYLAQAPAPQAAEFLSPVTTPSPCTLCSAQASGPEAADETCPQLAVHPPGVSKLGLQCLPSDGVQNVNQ

[3] = target: T2, Proton-coupled folate transporter (Homo sapiens) (UniProt Q96NT5); test: Inhibition of human PCFT expressed in Chinese hamster R2/PCFT4 cells assessed as reduction in [3H]MTX uptake at pH 5.5 at 1 to 10 uM measured over 2 mins; type: cell-based
T2 sequence (whole entry): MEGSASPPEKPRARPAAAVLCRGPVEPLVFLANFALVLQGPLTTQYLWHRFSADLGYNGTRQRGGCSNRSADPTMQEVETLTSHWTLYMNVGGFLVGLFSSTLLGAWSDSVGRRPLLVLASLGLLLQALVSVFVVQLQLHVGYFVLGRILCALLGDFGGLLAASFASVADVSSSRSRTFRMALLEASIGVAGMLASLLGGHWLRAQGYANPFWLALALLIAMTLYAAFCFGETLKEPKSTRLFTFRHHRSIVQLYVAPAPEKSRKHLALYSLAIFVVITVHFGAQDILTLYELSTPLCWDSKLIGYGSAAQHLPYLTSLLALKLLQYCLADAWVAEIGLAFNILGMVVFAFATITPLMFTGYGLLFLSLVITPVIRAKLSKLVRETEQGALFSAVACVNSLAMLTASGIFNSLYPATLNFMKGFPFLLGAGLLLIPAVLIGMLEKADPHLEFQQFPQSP

IGROV-1 [4] = test: Anticlonogenic activity against human IGROV1 cells incubated for 24 hrs followed by compound wash out and measured after 10 days by methylene blue staining-based assay; type: functional, cell-based
Procedure, shortened: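 IGROV1 cells plated in folate-free RPMI 1640 (pH 7.2), 10% dialyzed FBS, 25 nM LCV. After 24 h adherence, exposed to drug (0–20 μM) for 24 h at pH 6.8 (25 mM PIPES/25 mM HEPES). Washed, then grown drug-free at pH 7.2 (100 mM HEPES) with 25 nM LCV for up to 10 days at 37 °C. Colonies stained with methylene blue and counted electronically. Values normalized to vehicle controls. Triplicate experiments.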

IGROV-1 [5] = test: Antiproliferative activity against FRalpha […] human IGROV1 KD10 cells after 96 hrs by Cell-Titer Blue assay; type: functional, cell-based; conditions: IGROV-1, 96 h
IGROV-1 [6] = test: Antiproliferative activity against human IGROV1 cells harboring non targeted control shRNA sequence after 96 hrs by Cell-Titer Blue assay; type: functional, cell-based; conditions: IGROV-1, 96 h
A2780 = test: Antiproliferative activity against human A2780 cells after 96 hrs by Cell-Titer Blue assay; type: functional, cell-based; conditions: A2780, 96 h
IGROV-1 [7] = test: Antiproliferative activity against wild type human IGROV1 cells after 96 hrs by Cell-Titer Blue assay; type: functional, cell-based; conditions: IGROV-1, 96 h
IGROV-1 [8] = test: Antitumor activity against human IGROV1 cells xenografted in NCR SCID mouse assessed as median tumor burden at 32 mg/kg, iv treated once daily for 4 days per week for 3 weeks starting from 3 days post implantation and measured at day 60 post last dose (reference value: 108 mg); type: functional
Procedure, shortened: (§1)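 Female ICR SCID mice (10 weeks, ~20 g) kept on folate-deficient diet ad libitum for 14 d before bilateral subcutaneous IGROV1 implantation; a control cohort was fed standard folate-replete chow. 5 mice/group, nonselectively randomized. […] Tumors measured twice weekly, body weights daily. T/C from median tumor burdens.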

IGROV-1 [9] = test: Antitumor activity against human IGROV1 cells xenografted in NCR SCID mouse assessed as time for tumor growth delay at 95 mg/kg, iv treated once daily for 4 days per week for 4 weeks starting from 3 days post implantation; type: functional; conditions: in the assay text read “32 mg/kg” for “95 mg/kg”
Procedure, shortened: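 Female ICR SCID mice, 10 weeks old, kept on a folate-deficient diet for 14 days before bilateral subcutaneous IGROV1 implants; a control cohort was fed folate-replete chow. Randomized at 5 mice/group. […] Tumors measured twice weekly; body weights recorded daily.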

[10] = Toxicity in NCR SCID mouse xenografted with human IGROV1 cells at 32 mg/kg, iv treated once daily for 4 days per week for 3 weeks starting from 3 days post implantation; type: organism-based; conditions: in vivo
Procedure, shortened: (§2)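 Female ICR SCID mice on a folate-deficient diet for 14 days before bilateral subcutaneous IGROV1 implants. Randomized at 5 mice/group. […] Body weights recorded daily; tumors measured twice weekly.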

[11] = Toxicity in NCR SCID mouse xenografted with human IGROV1 cells assessed as weight loss median nadir at 32 mg/kg, iv treated once daily for 4 days per week for 3 weeks starting from 3 days post implantation and measured at day 14 post last dose relative to control; type: organism-based; conditions: in vivo; procedure, shortened: as §1
[12] = Toxicity in NCR SCID mouse xenografted with human IGROV1 cells assessed as weight loss median nadir at 32 mg/kg, iv treated once daily for 4 days per week for 3 weeks starting from 3 days post implantation and measured at day 18 post last dose relative to control; type: organism-based; conditions: in vivo; procedure, shortened: as §2
[13] = target: T1, Reduced folate transporter (Homo sapiens); test: Inhibition of human RFC2 expressed in human HeLa R1-11 cells assessed as reduction in [3H]MTX uptake at pH 7.2 at 1 uM measured over 2 mins relative to control; type: cell-based
[14] = Toxicity in NCR SCID mouse xenografted with human IGROV1 cells assessed as weight loss median nadir at 32 mg/kg, iv treated once daily for 4 days per week for 4 weeks starting from 3 days post implantation and measured after conclusion of therapy; type: organism-based; conditions: in vivo

With `Nc1nc2[nH]c(CCCc3ccc(C(=O)N[C@@H](CCC(=O)O)C(=O)O)s3)cc2c(=O)[nH]1` the IC50 [1] was 355 nM, the inhibition [2] was “inactive” and the inhibition [3] was “Active”. The IC50 (IGROV-1 [4]) was 270 nM, the IC50 (IGROV-1 [5]) was 74.6 nM and the IC50 (IGROV-1 [6]) was 10.1 nM. For the same compound, the IC50 (A2780) was 27.4 nM, the IC50 (IGROV-1 [7]) was 16.7 nM and the Activity (IGROV-1 [8]) was 108 mg. For the same compound, the Time (IGROV-1 [9]) was 35 days, the Activity [10] was “Non-Toxic” and the Activity [11] was 15.7%. For the same compound, the Activity [12] was 12.1%, the inhibition [13] was “inactive” and the Activity [14] was “Non-Toxic”.
